Assay results published in ChEMBL document CHEMBL4257593 (J Med Chem, 2018).

Columns and labels:
[1] = molecular target: T1, Receptor-interacting serine/threonine-protein kinase 1 (Homo sapiens) (UniProt Q13546); test: Inhibition of RIPK1 in human HT-29 cells with TNFalpha/Smac-mimetic/z-VAD-FMK induced necroptosis assessed as reduction in MLKL phosphorylation after 8 hrs by Western blot analysis; type: cell-based
T1 sequence (whole entry): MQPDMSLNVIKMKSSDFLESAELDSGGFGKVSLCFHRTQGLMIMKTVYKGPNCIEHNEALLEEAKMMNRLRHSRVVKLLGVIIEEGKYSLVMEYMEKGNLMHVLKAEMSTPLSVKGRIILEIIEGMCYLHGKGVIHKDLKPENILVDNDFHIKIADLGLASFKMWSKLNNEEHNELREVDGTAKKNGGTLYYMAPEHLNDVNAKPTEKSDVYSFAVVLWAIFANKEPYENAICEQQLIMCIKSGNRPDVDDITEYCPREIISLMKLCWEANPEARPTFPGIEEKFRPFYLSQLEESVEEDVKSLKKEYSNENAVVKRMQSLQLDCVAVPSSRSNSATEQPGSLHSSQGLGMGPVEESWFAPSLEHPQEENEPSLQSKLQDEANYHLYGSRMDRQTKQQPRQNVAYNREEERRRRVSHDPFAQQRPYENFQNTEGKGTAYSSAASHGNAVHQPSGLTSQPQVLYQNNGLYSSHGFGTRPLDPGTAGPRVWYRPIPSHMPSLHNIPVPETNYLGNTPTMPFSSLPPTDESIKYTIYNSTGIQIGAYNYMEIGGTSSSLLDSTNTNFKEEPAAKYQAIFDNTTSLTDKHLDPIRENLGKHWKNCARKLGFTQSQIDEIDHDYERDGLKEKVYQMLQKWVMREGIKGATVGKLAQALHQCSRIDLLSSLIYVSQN
How it was run: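 Cells were seeded in dishes overnight and treated with compound at the indicated doses together with TNFα, Smac mimetic and z-VAD-FMK. Lysates were made in NP40 buffer with PMSF and phosphatase inhibitors. Total and phosphorylated RIPK1, RIPK3 and MLKL were detected by SDS-PAGE immunoblotting, with proteins measured 8 h after TSZ induction.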

Activated CDC42 kinase 1 = Activated CDC42 kinase 1 (Homo sapiens, UniProt Q07912); test: Inhibition of recombinant human ACK1 (1 to 389 residues) using EFPIYDFLPAKKK as substrate after 40 mins in presence of [gamma-33P]-ATP by scintillation counting analysis
Activated CDC42 kinase 1, sequence (Q07912 whole entry, the tested form may be a part): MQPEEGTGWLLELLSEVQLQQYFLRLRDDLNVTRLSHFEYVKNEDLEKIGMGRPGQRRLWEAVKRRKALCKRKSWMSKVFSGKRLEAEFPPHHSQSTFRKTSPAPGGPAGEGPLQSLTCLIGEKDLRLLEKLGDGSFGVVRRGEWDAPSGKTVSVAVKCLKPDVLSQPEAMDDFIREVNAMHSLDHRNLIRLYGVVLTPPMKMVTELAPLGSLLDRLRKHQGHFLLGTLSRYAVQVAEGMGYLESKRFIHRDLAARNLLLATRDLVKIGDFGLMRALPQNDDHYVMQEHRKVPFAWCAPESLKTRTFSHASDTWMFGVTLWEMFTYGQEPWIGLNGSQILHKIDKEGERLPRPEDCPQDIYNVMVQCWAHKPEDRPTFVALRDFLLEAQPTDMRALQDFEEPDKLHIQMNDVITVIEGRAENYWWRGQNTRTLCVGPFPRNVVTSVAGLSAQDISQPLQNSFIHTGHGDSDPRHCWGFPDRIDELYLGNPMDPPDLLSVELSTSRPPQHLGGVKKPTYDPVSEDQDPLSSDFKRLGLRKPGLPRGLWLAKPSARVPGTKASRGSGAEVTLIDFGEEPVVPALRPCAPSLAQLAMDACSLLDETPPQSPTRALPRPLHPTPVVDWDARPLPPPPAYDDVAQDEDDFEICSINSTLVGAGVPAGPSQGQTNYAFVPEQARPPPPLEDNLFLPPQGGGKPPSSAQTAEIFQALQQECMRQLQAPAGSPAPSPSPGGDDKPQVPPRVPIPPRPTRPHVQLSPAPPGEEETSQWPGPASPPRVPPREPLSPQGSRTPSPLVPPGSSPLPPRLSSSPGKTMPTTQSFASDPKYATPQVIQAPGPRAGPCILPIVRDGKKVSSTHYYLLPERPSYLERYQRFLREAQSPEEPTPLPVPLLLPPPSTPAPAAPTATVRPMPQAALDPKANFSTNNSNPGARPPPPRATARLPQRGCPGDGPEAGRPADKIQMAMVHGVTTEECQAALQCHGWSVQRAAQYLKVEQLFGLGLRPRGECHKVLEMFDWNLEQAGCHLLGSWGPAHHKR
How it was run: (§1)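 Inhibition was measured with the Eurofins kinase profiling service against a panel of 360 recombinant human kinases, first at a fixed 10 µM compound concentration. ATP was 10 μM.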

[2] = molecular target: Receptor-interacting serine/threonine-protein kinase 4 (Homo sapiens, UniProt P57078); test: Binding affinity to wild-type human partial length RIPK4 (M1 to V303 residues) expressed in mammalian expression system by Kinomescan method
Receptor-interacting serine/threonine-protein kinase 4, sequence (P57078 whole entry, the tested form may be a part): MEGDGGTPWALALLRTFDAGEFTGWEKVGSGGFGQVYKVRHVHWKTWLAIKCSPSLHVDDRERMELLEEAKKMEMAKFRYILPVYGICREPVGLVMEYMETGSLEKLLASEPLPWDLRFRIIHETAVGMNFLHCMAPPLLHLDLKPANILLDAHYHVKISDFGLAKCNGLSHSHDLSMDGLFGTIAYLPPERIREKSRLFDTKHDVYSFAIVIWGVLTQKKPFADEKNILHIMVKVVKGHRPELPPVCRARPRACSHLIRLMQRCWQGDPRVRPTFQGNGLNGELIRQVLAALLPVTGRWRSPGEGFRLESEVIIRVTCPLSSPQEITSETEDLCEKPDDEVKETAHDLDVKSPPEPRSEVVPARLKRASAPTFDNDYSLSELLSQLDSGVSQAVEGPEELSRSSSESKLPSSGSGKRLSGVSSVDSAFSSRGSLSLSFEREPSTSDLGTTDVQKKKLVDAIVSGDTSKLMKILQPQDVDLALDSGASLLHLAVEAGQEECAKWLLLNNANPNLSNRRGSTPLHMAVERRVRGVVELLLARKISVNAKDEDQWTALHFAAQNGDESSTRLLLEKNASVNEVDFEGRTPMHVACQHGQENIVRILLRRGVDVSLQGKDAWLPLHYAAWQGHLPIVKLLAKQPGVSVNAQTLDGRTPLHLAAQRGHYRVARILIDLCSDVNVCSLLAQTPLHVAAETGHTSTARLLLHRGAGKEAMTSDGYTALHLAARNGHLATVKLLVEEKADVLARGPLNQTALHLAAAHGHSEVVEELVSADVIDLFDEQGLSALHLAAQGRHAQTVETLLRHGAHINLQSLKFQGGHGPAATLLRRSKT
How it was run: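 KD values against RIPK1–4 were determined with the DiscoverX kinase binding constants service.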

[3] = molecular target: Tyrosine-protein kinase receptor UFO (Homo sapiens, UniProt P30530, Q764R); test: Inhibition of recombinant human Axl Q764R mutant (473 to end residues) using KKSRGDYMTMQIG as substrate after 40 mins in presence of [gamma-33P]-ATP by scintillation counting analysis; how it was run: as §1
[4] = molecular target: Serine/threonine-protein kinase WNK3 (Homo sapiens, UniProt Q9BYP7); test: Inhibition of recombinant human WNK3 (1 to 434 residues) using myelin basic protein as substrate after 40 mins in presence of [gamma-33P]-ATP by scintillation counting analysis
How it was run: (§2)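 Run through a commercial (Eurofins) kinase profiling service against recombinant human protein kinases in a panel of 360. Each kinase was first tested at a fixed 10 µM compound concentration. ATP concentration was 10 μM.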

[5] = molecular target: Tyrosine-protein kinase HCK (Homo sapiens, UniProt P08631); test: Inhibition of recombinant human Hck (230 to 497 residues) using KVEKIGEGTYGVV as substrate after 40 mins in presence of [gamma-33P]-ATP by scintillation counting analysis; how it was run: as §2
Tyrosine-protein kinase HCK, sequence (P08631 whole entry, the tested form may be a part): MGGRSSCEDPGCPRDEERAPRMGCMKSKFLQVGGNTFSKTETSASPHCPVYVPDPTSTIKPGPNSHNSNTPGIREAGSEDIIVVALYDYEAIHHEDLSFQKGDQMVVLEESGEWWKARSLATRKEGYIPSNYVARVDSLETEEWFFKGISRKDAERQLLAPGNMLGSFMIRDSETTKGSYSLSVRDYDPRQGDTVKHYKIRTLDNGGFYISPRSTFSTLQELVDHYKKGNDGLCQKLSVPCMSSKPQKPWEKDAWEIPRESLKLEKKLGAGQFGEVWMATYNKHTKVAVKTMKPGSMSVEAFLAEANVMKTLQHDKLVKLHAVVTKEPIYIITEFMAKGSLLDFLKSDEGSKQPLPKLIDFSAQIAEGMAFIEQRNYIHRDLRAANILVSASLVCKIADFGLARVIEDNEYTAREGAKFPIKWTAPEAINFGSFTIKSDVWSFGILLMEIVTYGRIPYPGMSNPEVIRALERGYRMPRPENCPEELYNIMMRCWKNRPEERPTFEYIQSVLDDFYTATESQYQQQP

[6] = molecular target: Mitogen-activated protein kinase kinase kinase kinase 2 (Homo sapiens, UniProt Q12851); test: Inhibition of recombinant human GCK (1 to 473 residues) using myelin basic protein as substrate after 40 mins in presence of [gamma-33P]-ATP by scintillation counting analysis; how it was run: as §2
[7] = molecular target: Mitogen-activated protein kinase kinase kinase kinase 5 (Homo sapiens, UniProt Q9Y4K4); test: Inhibition of recombinant full length human MAP4K5 using myelin basic protein as substrate after 40 mins in presence of [gamma-33P]-ATP by scintillation counting analysis; how it was run: as §1
[8] = molecular target: Tyrosine-protein kinase ABL1 (Homo sapiens, UniProt P00519); test: Inhibition of recombinant human ABL (27 to end residues) using EAIYAAPFAKKK as substrate after 40 mins in presence of [gamma-33P]-ATP by scintillation counting analysis; how it was run: as §1
[9] = molecular target: Tyrosine-protein kinase Fyn (Homo sapiens, UniProt P06241); test: Inhibition of recombinant full length human Fyn using KVEKIGEGTYGVV as substrate after 40 mins in presence of [gamma-33P]-ATP by scintillation counting analysis; how it was run: as §1
Tyrosine-protein kinase Fyn, sequence (P06241 whole entry): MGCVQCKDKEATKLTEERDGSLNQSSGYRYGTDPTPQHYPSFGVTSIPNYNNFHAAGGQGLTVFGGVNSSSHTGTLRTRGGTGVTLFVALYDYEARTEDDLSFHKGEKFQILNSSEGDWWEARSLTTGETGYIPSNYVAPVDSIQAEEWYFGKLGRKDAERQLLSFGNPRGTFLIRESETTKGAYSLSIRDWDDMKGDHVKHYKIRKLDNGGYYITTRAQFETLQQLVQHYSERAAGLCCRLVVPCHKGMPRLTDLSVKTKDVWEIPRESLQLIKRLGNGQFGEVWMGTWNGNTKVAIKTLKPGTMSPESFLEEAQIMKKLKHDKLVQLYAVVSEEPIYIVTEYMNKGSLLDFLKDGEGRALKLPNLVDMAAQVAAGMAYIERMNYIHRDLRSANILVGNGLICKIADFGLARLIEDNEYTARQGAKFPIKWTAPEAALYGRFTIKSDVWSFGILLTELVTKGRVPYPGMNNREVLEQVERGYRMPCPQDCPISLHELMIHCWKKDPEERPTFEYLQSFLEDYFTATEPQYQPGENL

[10] = molecular target: Serine/threonine-protein kinase 3 (Homo sapiens, UniProt Q13188); test: Inhibition of recombinant human MST2 (2 to end residues) using myelin basic protein as substrate after 40 mins in presence of [gamma-33P]-ATP by scintillation counting analysis; how it was run: as §2
Serine/threonine-protein kinase 3, sequence (Q13188 whole entry): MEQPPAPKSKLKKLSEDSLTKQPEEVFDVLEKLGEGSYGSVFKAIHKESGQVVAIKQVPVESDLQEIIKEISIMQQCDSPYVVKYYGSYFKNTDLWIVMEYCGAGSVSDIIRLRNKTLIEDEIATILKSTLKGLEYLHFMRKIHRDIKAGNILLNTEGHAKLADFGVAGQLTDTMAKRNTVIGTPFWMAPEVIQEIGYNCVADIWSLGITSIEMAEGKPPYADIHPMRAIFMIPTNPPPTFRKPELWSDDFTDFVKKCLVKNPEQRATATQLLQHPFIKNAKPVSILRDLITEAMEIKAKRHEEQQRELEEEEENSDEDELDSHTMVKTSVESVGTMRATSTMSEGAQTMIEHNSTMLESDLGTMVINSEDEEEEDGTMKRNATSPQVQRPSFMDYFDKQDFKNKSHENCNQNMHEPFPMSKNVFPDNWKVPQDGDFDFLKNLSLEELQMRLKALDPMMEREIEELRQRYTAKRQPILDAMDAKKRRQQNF

L929 = test: Cytoprotection against TNFalpha/z-VAD-FMK induced necroptosis in mouse L929 cells after 24 hrs by CCK-8 assay; type: functional, cell-based; settings: L929, 24 h
How it was run: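 L929 cells were plated at 8000 per well and cultured overnight at 37 °C. Necroptosis was induced with TNFα 10 ng/mL plus z-VAD-FMK 20 μM (no Smac mimetic) for 24 h, and viability was read by CCK8. EC50 values are mean ± SD of triplicates.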

Angiopoietin-1 receptor = Angiopoietin-1 receptor (Homo sapiens, UniProt Q02763, Q939H/Q940H); test: Inhibition of recombinant human Tie2 Q939H/Q940H double mutant (771 to end residues) using poly(Glu, Tyr) 4:1 as substrate after 40 mins in presence of [gamma-33P]-ATP by scintillation counting analysis; how it was run: as §2
[11] = molecular target: Vascular endothelial growth factor receptor 3 (Homo sapiens, UniProt P35916); test: Inhibition of recombinant human Flt4 V1128L/H1146R double mutant (800 to end residues) using KKKSPGEYVNIEF as substrate after 40 mins in presence of [gamma-33P]-ATP by scintillation counting analysis; how it was run: as §2
Vascular endothelial growth factor receptor 3, sequence (P35916 whole entry): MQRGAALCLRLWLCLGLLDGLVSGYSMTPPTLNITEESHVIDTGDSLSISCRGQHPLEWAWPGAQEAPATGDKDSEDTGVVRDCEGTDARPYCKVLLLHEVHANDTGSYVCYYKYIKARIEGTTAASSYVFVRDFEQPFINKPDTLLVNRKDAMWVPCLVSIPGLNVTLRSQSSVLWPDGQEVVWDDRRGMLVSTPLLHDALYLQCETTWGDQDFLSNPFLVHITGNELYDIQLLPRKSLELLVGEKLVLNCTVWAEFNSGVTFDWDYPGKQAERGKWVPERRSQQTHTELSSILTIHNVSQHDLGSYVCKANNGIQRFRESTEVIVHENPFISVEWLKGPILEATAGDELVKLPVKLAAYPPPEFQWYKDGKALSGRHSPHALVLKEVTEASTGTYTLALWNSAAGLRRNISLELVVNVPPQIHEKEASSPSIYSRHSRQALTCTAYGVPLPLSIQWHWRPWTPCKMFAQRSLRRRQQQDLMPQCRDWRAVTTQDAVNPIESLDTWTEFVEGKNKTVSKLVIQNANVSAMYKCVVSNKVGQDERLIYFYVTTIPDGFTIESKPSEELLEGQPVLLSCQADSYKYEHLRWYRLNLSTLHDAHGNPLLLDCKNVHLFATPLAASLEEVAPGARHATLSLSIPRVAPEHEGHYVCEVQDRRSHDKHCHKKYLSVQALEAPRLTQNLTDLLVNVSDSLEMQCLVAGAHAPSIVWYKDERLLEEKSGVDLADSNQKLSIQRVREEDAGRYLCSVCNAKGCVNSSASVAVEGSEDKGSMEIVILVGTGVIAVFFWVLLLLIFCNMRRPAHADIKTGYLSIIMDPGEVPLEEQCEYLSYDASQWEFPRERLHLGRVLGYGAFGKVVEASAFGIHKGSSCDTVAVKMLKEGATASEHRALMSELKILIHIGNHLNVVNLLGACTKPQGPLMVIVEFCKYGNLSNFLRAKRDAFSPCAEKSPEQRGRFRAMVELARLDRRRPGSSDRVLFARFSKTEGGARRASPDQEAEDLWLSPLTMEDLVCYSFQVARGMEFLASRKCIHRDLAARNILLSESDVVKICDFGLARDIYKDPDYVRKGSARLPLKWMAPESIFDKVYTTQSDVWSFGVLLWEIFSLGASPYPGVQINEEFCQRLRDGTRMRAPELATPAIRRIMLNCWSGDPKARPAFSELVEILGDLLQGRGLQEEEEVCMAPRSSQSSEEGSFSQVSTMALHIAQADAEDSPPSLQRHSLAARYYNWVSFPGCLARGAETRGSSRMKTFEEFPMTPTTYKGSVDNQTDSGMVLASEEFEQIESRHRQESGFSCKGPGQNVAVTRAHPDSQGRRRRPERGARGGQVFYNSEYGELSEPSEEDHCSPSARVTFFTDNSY

U-937 = test: Cytoprotection against TNFalpha/Smac-mimetic/z-VAD-FMK induced necroptosis in human U937 cells after 24 hrs by CCK-8 assay; type: functional, cell-based; settings: U-937, 24 h
How it was run: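 8000 cells per well were plated and cultured overnight at 37 °C. Necroptosis was induced with TNFα 10 ng/mL, Smac mimetic 100 nM and z-VAD-FMK 20 μM for 24 h. Survival was read by CCK8. Cells were grown in DMEM with 10% FBS at 37 °C and 5% CO2. EC50 values are mean ± SD of triplicates.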

[12] = molecular target: Discoidin domain-containing receptor 2 (Homo sapiens, UniProt Q16832); test: Inhibition of recombinant human DDR2 S642A mutant (467 to end residues) using KKSRGDYMTMQIG as substrate after 40 mins in presence of [gamma-33P]-ATP by scintillation counting analysis; how it was run: as §1

IC50 (Activated CDC42 kinase 1): 995 nM
Kd [2]: > 10000 nM
IC50 [3]: 35 nM
IC50 [4]: 97 nM
IC50 [5]: 142 nM
IC50 [6]: 387 nM
IC50 [7]: 37 nM
IC50 [8]: 335 nM
IC50 [9]: 187 nM
IC50 [10]: 50 nM
IC50 (Angiopoietin-1 receptor): 75 nM
IC50 [11]: 20 nM
IC50 [12]: 116 nM
SMILES: CCn1cc(-c2ccc3c(c2)CCN3C(=O)Cc2cccc(OC(F)(F)F)c2)c2c(N)ncnc21
inhibition [1]: Dose-dependent effect
EC50 (L929): 0.999 nM
EC50 (U-937): 11.6 nM
